Laboratory results as given in ChEMBL document CHEMBL1143064, “Novel 9a-carbamoyl- and 9a-thiocarbamoyl-3-decladinosyl-6-hydroxy and 6-methoxy derivatives of 15-membered macrolides” (Bioorg Med Chem, 2007).
In brackets after ≈: the same amount, converted by molar mass.

Legend:
Staphylococcus aureus [1] = experiment: Antibacterial activity against Staphylococcus aureus-M after 24 hrs by microdilution method; format: functional
Procedure, shortened: (§1)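 Broth microdilution in Mueller–Hinton medium run on an automated liquid handler. Compounds dissolved in DMF (5 mg/ml stock) and tested in medium from 64 to 0.125 µg/ml. Plates incubated 24 h at 37 °C, then growth read as absorbance at 600 nm. MIC taken as the concentration giving 90% growth inhibition.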

Staphylococcus aureus [2] = experiment: Antibacterial activity against Staphylococcus aureus-cMLS after 24 hrs by microdilution method; format: functional; procedure, shortened: as §1
Streptococcus pneumoniae [3] = experiment: Antibacterial activity against Streptococcus pneumoniae after 24 hrs by microdilution method; format: functional; procedure, shortened: as §1
Streptococcus pneumoniae [4] = experiment: Antibacterial activity against Streptococcus pneumoniae-M after 24 hrs by microdilution method; format: functional; procedure, shortened: as §1
Streptococcus pyogenes [5] = experiment: Antibacterial activity against Streptococcus pyogenes after 24 hrs by microdilution method; format: functional; procedure, shortened: as §1
Streptococcus pyogenes [6] = experiment: Antibacterial activity against Streptococcus pyogenes-M after 24 hrs by microdilution method; format: functional; procedure, shortened: as §1
Haemophilus influenzae = experiment: Antibacterial activity against Haemophilus influenzae after 24 hrs by microdilution method; format: functional; procedure, shortened: as §1
Saccharomyces cerevisiae = experiment: Toxicity against Saccharomyces cerevisiae; format: organism-based; conditions: in vivo
Procedure, shortened: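 Yeast used as a surrogate for eukaryotic cell toxicity. Microdilution in Mueller–Hinton medium with compound from a DMF stock (5 mg/ml), final range 64 to 0.125 µg/ml. Incubated 24 h at 37 °C, with optical density read at 600 nm. MIC defined as the concentration inhibiting growth by 90%.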

Structure (SMILES)	MIC (Staphylococcus aureus [1]) [µg/mL]	MIC (Staphylococcus aureus [2]) [µg/mL]	MIC (Streptococcus pneumoniae [3]) [µg/mL]	MIC (Streptococcus pneumoniae [4]) [µg/mL]	MIC (Streptococcus pyogenes [5]) [µg/mL]	MIC (Streptococcus pyogenes [6]) [µg/mL]	MIC (Haemophilus influenzae) [µg/mL]	Activity (Saccharomyces cerevisiae)
CC[C@H]1OC(=O)[C@H](C)C2O[C@@](C)(C[C@@H](C)CN(C(=O)Nc3ccc(Cl)cc3Cl)[C@H](C)[C@@H](O)[C@]1(C)O)[C@H](O[C@@H]1O[C@H](C)C[C@H](N(C)C)[C@H]1O)[C@H]2C	> 64	> 64	> 64	> 64	> 64	> 64	> 64	Non-toxic
CC[C@H]1OC(=O)[C@H](C)[C@@H](O)[C@H](C)[C@@H](O[C@@H]2O[C@H](C)C[C@H](N(C)C)[C@H]2O)[C@](C)(O)C[C@@H](C)CN(C(=S)Nc2cccc(C(F)(F)F)c2)[C@H](C)[C@@H](O)[C@]1(C)O	> 64	> 64	> 64	> 64	> 64	> 64	> 64	Non-toxic
CC[C@H]1OC(=O)[C@H](C)[C@@H](O)[C@H](C)[C@@H](O[C@@H]2O[C@H](C)C[C@H](N(C)C)[C@H]2O)[C@](C)(O)C[C@@H](C)CN(C(=O)NC(C)C)[C@H](C)[C@@H](O)[C@]1(C)O	> 64	> 64	> 64	> 64	> 64	> 64	> 64	Non-toxic
CC[C@H]1OC(=O)[C@H](C)[C@@H](O)[C@H](C)[C@@H](O[C@@H]2O[C@H](C)C[C@H](N(C)C)[C@H]2O)[C@](C)(O)C[C@@H](C)CN(C(=O)Nc2ccccc2C(F)(F)F)[C@H](C)[C@@H](O)[C@]1(C)O	> 64	> 64	> 64	> 64	> 64	> 64	> 64	Non-toxic
CC[C@H]1OC(=O)[C@H](C)C2O[C@@](C)(C[C@@H](C)CN(C(=O)NC(C)C)[C@H](C)[C@@H](O)[C@]1(C)O)[C@H](O[C@@H]1O[C@H](C)C[C@H](N(C)C)[C@H]1O)[C@H]2C	> 64	> 64	> 64	> 64	> 64	> 64	> 64	Non-toxic
CC[C@H]1OC(=O)[C@H](C)[C@@H](O[C@H]2C[C@@](C)(OC)[C@@H](O)[C@H](C)O2)[C@H](C)[C@@H](O[C@@H]2O[C@H](C)C[C@H](N(C)C)[C@H]2O)[C@](C)(OC)C[C@@H](C)CN[C@H](C)[C@@H](O)[C@]1(C)O	> 64	> 64	0.5 (≈ 0.668 µM)	16 (≈ 21.4 µM)	1 (≈ 1.34 µM)	16 (≈ 21.4 µM)	8 (≈ 10.7 µM)	Non-toxic
CC[C@H]1OC(=O)[C@H](C)[C@@H](O)[C@H](C)[C@@H](O[C@@H]2O[C@H](C)C[C@H](N(C)C)[C@H]2O)[C@](C)(O)C[C@@H](C)CN(C(=O)NCc2ccccc2)[C@H](C)[C@@H](O)[C@]1(C)O	> 64	> 64	> 64	> 64	> 64	> 64	> 64	Non-toxic
CCNC(=O)N1C[C@H](C)C[C@@](C)(O)[C@H](O[C@@H]2O[C@H](C)C[C@H](N(C)C)[C@H]2O)[C@@H](C)[C@H](O)[C@@H](C)C(=O)O[C@H](CC)[C@@](C)(O)[C@H](O)[C@H]1C	> 64	> 64	> 64	> 64	> 64	> 64	> 64	Non-toxic
CC[C@H]1OC(=O)/C(C)=C\[C@H](C)[C@@H](O[C@@H]2O[C@H](C)C[C@H](N(C)C)[C@H]2O)[C@](C)(OC)C[C@@H](C)CN(C(=O)NC(C)C)[C@H](C)[C@@H](O)[C@]1(C)O	> 64	> 64	8 (≈ 12.2 µM)	> 64	16 (≈ 24.3 µM)	> 64	> 64	Non-toxic
C=CCNC(=S)N1C[C@H](C)C[C@@](C)(O)[C@H](O[C@@H]2O[C@H](C)C[C@H](N(C)C)[C@H]2O)[C@@H](C)[C@H](O)[C@@H](C)C(=O)O[C@H](CC)[C@@](C)(O)[C@H](O)[C@H]1C	> 64	> 64	> 64	> 64	> 64	> 64	> 64	Non-toxic
CC[C@H]1OC(=O)[C@H](C)[C@@H](O)[C@H](C)[C@@H](O[C@@H]2O[C@H](C)C[C@H](N(C)C)[C@H]2O)[C@](C)(O)C[C@@H](C)CN(C(=S)NCc2ccccc2)[C@H](C)[C@@H](O)[C@]1(C)O	> 64	> 64	> 64	> 64	> 64	> 64	> 64	Non-toxic
CC[C@H]1OC(=O)[C@H](C)[C@@H](O[C@H]2C[C@@](C)(OC)[C@@H](O)[C@H](C)O2)[C@H](C)[C@@H](O[C@@H]2O[C@H](C)C[C@H](N(C)C)[C@H]2O)[C@](C)(O)C[C@@H](C)C(=O)[C@H](C)[C@@H](O)[C@]1(C)O [ERYTHROMYCIN]	> 64	> 64	0.125 (≈ 0.17 µM)	8 (≈ 10.9 µM)	0.125 (≈ 0.17 µM)	8 (≈ 10.9 µM)	4 (≈ 5.45 µM)	
CC[C@H]1OC(=O)[C@H](C)[C@@H](O)[C@H](C)[C@@H](O[C@@H]2O[C@H](C)C[C@H](N(C)C)[C@H]2O)[C@](C)(O)C[C@@H](C)CN(C(=O)Nc2ccc(Cl)cc2Cl)[C@H](C)[C@@H](O)[C@]1(C)O	> 64	> 64	> 64	> 64	> 64	> 64	> 64	Non-toxic
CC[C@H]1OC(=O)[C@H](C)[C@@H](O)[C@H](C)[C@@H](O[C@@H]2O[C@H](C)C[C@H](N(C)C)[C@H]2O)[C@](C)(O)C[C@@H](C)CN(C(=O)Nc2cccc(C(F)(F)F)c2)[C@H](C)[C@@H](O)[C@]1(C)O	> 64	> 64	> 64	> 64	> 64	> 64	> 64	Non-toxic
CC[C@H]1OC(=O)[C@H](C)C(=O)[C@H](C)[C@@H](O[C@@H]2O[C@H](C)C[C@H](N(C)C)[C@H]2O)[C@](C)(OC)C[C@@H](C)CN(C(=O)Nc2ccc(Cl)cc2Cl)[C@H](C)[C@@H](O)[C@]1(C)O	> 64	> 64	8 (≈ 10.3 µM)	8 (≈ 10.3 µM)	16 (≈ 20.6 µM)	> 64	> 64	Non-toxic
CC[C@H]1OC(=O)[C@H](C)C2(O)O[C@@](C)(C[C@@H](C)CN(C(=O)Nc3ccc(Cl)cc3Cl)[C@H](C)[C@@H](O)[C@]1(C)O)[C@H](O[C@@H]1O[C@H](C)C[C@H](N(C)C)[C@H]1O)[C@H]2C	> 64	> 64	> 64	> 64	> 64	> 64	> 64	Non-toxic
CC[C@H]1OC(=O)[C@H](C)C(=O)[C@H](C)[C@@H](O[C@@H]2O[C@H](C)C[C@H](N(C)C)[C@H]2O)[C@](C)(OC)C[C@@H](C)CN(C(=O)NC(C)C)[C@H](C)[C@@H](O)[C@]1(C)O	> 64	> 64	8 (≈ 11.9 µM)	> 64	16 (≈ 23.7 µM)	> 64	> 64	Non-toxic
CC[C@H]1OC(=O)[C@H](C)[C@@H](O)[C@H](C)[C@@H](O[C@@H]2O[C@H](C)C[C@H](N(C)C)[C@H]2O)[C@](C)(O)C[C@@H](C)CN(C(=O)NC(C)(C)C)[C@H](C)[C@@H](O)[C@]1(C)O	> 64	> 64	> 64	> 64	> 64	> 64	> 64	Non-toxic
CC[C@H]1OC(=O)/C(C)=C\[C@H](C)[C@@H](O[C@@H]2O[C@H](C)C[C@H](N(C)C)[C@H]2O)[C@](C)(OC)C[C@@H](C)CN(C(=O)Nc2ccc(Cl)cc2Cl)[C@H](C)[C@@H](O)[C@]1(C)O	> 64	> 64	8 (≈ 10.5 µM)	16 (≈ 21 µM)	32 (≈ 42.1 µM)	> 64	> 64	Non-toxic
CC[C@H]1OC(=O)[C@H](C)[C@@H](O)[C@H](C)[C@@H](O[C@@H]2O[C@H](C)C[C@H](N(C)C)[C@H]2O)[C@](C)(OC)C[C@@H](C)CN(C(=O)NC(C)C)[C@H](C)[C@@H](O)[C@]1(C)O	> 64	> 64	32 (≈ 47.3 µM)	> 64	> 64	> 64	> 64	Non-toxic
CC[C@H]1OC(=O)[C@H](C)[C@@H](OC(=O)Cc2ccc([N+](=O)[O-])cc2)[C@H](C)[C@@H](O[C@@H]2O[C@H](C)C[C@H](N(C)C)[C@H]2O)[C@](C)(O)C[C@@H](C)CN(C(=O)Nc2ccc(Cl)cc2Cl)[C@H](C)[C@@H](O)[C@]1(C)O	32 (≈ 34.5 µM)	32 (≈ 34.5 µM)	2 (≈ 2.16 µM)	4 (≈ 4.31 µM)	4 (≈ 4.31 µM)	32 (≈ 34.5 µM)	32 (≈ 34.5 µM)	Non-toxic
CC[C@H]1OC(=O)[C@H](C)C2(O)O[C@@](C)(C[C@@H](C)CN(C(=O)NC(C)C)[C@H](C)[C@@H](O)[C@]1(C)O)[C@H](O[C@@H]1O[C@H](C)C[C@H](N(C)C)[C@H]1O)[C@H]2C	> 64	> 64	> 64	> 64	> 64	> 64	> 64	Non-toxic
